In ChEMBL document CHEMBL3817745, “Structure-Activity Relationship for the 4(3H)-Quinazolinone Antibacterials” (J Med Chem, 2016):
In brackets after ≈: the same amount, converted by molar mass. Activity calls are given as the source filed them. The calls are words filed in the database; no cut-off is given here.

Tests used:
[1] = tested on: Staphylococcus aureus; experiment: Antibacterial activity against methicillin-susceptible Staphylococcus aureus ATCC 29213 incubated for 16 to 20 hrs by microdilution method; assay type: functional
[2] = tested on: Mus musculus; experiment: AUC (0 to last) in ICR mouse peritonitis model infected with methicillin resistant Staphylococcus aureus ATCC 27660 at 10 mg/kg, iv administered as single dose measured up to 8 hrs by UPLC analysis; assay type: ADME, organism-based; design: dose 10 mg/kg, time 0 - last, route intravenous; details: in vivo, 8 h
Summary of the method: (§1)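 Fast PK: female ICR mice (n = 2 per time point) given single tail-vein iv injection at 5, 10 or 20 mg/kg in 25% DMSO/65% propylene glycol/10% water (2.5, 5 or 10 mg/mL); terminal cardiac blood at 5 min, 40 min, 2, 4, 8 h; plasma analysed by UPLC with internal standard calibration.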

[3] = tested on: HepG2; experiment: Cytotoxicity against human HepG2 cells incubated for 16 hrs by XTT assay; assay type: cell-based; details: HepG2, 16 h
Summary of the method: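 HepG2 cells were tested with an XTT viability read-out, in triplicate. IC50 was obtained by nonlinear regression.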

[4] = Hemolytic activity against human RBC at 64 ug/ml relative to control; assay type: ADME, cell-based, Erythrocyte; details: erythrocyte
Summary of the method: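 Hemolysis was measured at a fixed 64 μg/mL on a 10% red-cell suspension from heparinized human blood. Triton-X served as the positive control, and results are given as percent hemolysis.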

[5] = tested on: Enterococcus faecium; experiment: Antibacterial activity against Enterococcus faecium NCTC 7171 incubated for 16 to 20 hrs by microdilution method; assay type: functional
Summary of the method: (§2)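 CLSI broth microdilution. 2-fold serial dilutions were made in cation-adjusted Mueller–Hinton broth, with 5% lysed horse blood added for Streptococcus strains, in triplicate. Inoculum 5×10^5 CFU/mL. Plates incubated 36 °C for 16–20 h. MIC taken as the lowest concentration visibly inhibiting growth.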

[6] = tested on: Klebsiella pneumoniae; experiment: Antibacterial activity against Klebsiella pneumoniae ATCC 700603 incubated for 16 to 20 hrs by microdilution method; assay type: functional; summary of the method: as §2
[7] = tested on: Acinetobacter baumannii; experiment: Antibacterial activity against Acinetobacter baumannii ATCC 17961 incubated for 16 to 20 hrs by microdilution method; assay type: functional; summary of the method: as §2
[8] = tested on: Pseudomonas aeruginosa; experiment: Antibacterial activity against Pseudomonas aeruginosa […] incubated for 16 to 20 hrs by microdilution method; assay type: functional; summary of the method: as §2
[9] = tested on: Escherichia coli; experiment: Antibacterial activity against Escherichia coli ATCC 25922 incubated for 16 to 20 hrs by microdilution method; assay type: functional; summary of the method: as §2
[10] = tested on: Klebsiella aerogenes; experiment: Antibacterial activity against Enterobacter aerogenes ATCC 35029 incubated for 16 to 20 hrs by microdilution method; assay type: functional; summary of the method: as §2
[11] = tested on: Mus musculus; experiment: AUC (0 to last) in ICR mouse peritonitis model infected with methicillin resistant Staphylococcus aureus ATCC 27660 at 5 mg/kg, iv administered as single dose measured up to 8 hrs by UPLC analysis; assay type: ADME, organism-based; design: dose 5 mg/kg, route intravenous, time 0 - last; details: in vivo; summary of the method: as §1
[12] = tested on: Staphylococcus aureus; experiment: Antibacterial activity against mecA-positive methicillin/oxacillin/tetracycline-resistant Staphylococcus aureus ATCC 27660 incubated for 16 to 20 hrs by microdilution method; assay type: functional
[13] = tested on: Staphylococcus aureus; experiment: Antibacterial activity against mecA-positive multidrug resistant Staphylococcus aureus COL NRS100 incubated for 16 to 20 hrs by microdilution method; assay type: functional
[14] = tested on: Staphylococcus aureus; experiment: Antibacterial activity against mecA-positive multidrug resistant Staphylococcus aureus NRS119 incubated for 16 to 20 hrs by microdilution method; assay type: functional
[15] = tested on: Staphylococcus aureus; experiment: Antibacterial activity against mecA-positive multidrug resistant Staphylococcus aureus NRS120 incubated for 16 to 20 hrs by microdilution method; assay type: functional
[16] = tested on: Staphylococcus aureus; experiment: Antibacterial activity against vancomycin/methicillin-resistant Staphylococcus aureus VRS1 clinical isolate incubated for 16 to 20 hrs by microdilution method; assay type: functional
[17] = tested on: Staphylococcus aureus; experiment: Antibacterial activity against vancomycin/methicillin-resistant Staphylococcus aureus VRS2 clinical isolate incubated for 16 to 20 hrs by microdilution method; assay type: functional
[18] = tested on: Staphylococcus epidermidis; experiment: Antibacterial activity against Staphylococcus epidermidis ATCC 35547 incubated for 16 to 20 hrs by microdilution method; assay type: functional; summary of the method: as §2
[19] = tested on: Staphylococcus haemolyticus; experiment: Antibacterial activity against Staphylococcus haemolyticus ATCC 29970 incubated for 16 to 20 hrs by microdilution method; assay type: functional
[20] = tested on: Streptococcus oralis; experiment: Antibacterial activity against Streptococcus oralis ATCC 9811 incubated for 16 to 20 hrs by microdilution method; assay type: functional; summary of the method: as §2
[21] = tested on: Streptococcus pyogenes; experiment: Antibacterial activity against Streptococcus pyogenes ATCC 49399 incubated for 16 to 20 hrs by microdilution method; assay type: functional; summary of the method: as §2
[22] = tested on: Bacillus cereus; experiment: Antibacterial activity against Bacillus cereus ATCC 13061 incubated for 16 to 20 hrs by microdilution method; assay type: functional; summary of the method: as §2
[23] = tested on: Bacillus licheniformis; experiment: Antibacterial activity against Bacillus licheniformis ATCC 12759 incubated for 16 to 20 hrs by microdilution method; assay type: functional; summary of the method: as §2
[24] = tested on: Enterococcus faecalis; experiment: Antibacterial activity against methicillin-susceptible Enterococcus faecalis ATCC 29212 incubated for 16 to 20 hrs by microdilution method; assay type: functional; summary of the method: as §2
[25] = tested on: Enterococcus faecalis; experiment: Antibacterial activity against vancomycin-resistant Enterococcus faecalis 99 clinical isolate incubated for 16 to 20 hrs by microdilution method; assay type: functional
[26] = tested on: Staphylococcus aureus; experiment: Antibacterial activity against Staphylococcus aureus COL expressing pbpA antisense plasmid assessed as increase in zone of inhibition after 18 to 20 hrs in presence of xylose; assay type: functional, organism-based
Summary of the method: (§3)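 MRSA COL strains carrying pbpA, pbp2, mecA or pbp3 under antisense control were grown overnight on agar with 34 μg/mL chloramphenicol. Molten chloramphenicol agar with 0 or 50 mM xylose was seeded at 1×10^7 CFU/mL and set. Compound (10 μL) was spotted on the agar, and plates were incubated 36 °C for 18–20 h. Susceptibility with and without xylose induction was compared.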

[27] = tested on: Staphylococcus aureus; experiment: Antibacterial activity against Staphylococcus aureus COL expressing pbp2a antisense plasmid assessed as increase in zone of inhibition after 18 to 20 hrs in presence of xylose; assay type: functional, organism-based; summary of the method: as §3
[28] = tested on: Staphylococcus aureus; experiment: Antibacterial activity against Staphylococcus aureus COL expressing pbp2 antisense plasmid assessed as increase in zone of inhibition after 18 to 20 hrs in presence of xylose; assay type: functional, organism-based; summary of the method: as §3
[29] = tested on: Staphylococcus aureus; experiment: Antibacterial activity against Staphylococcus aureus COL expressing pbp3 antisense plasmid assessed as increase in zone of inhibition after 18 to 20 hrs in presence of xylose; assay type: functional, organism-based; summary of the method: as §3
[30] = tested on: Staphylococcus aureus; experiment: Antibacterial activity against methicillin-resistant Staphylococcus aureus NRS70 in ICR mouse neutropenic thigh infection model assessed as reduction in bacterial load at 20 mg/kg, sc tid administered every 8 hrs starting from 1 hr post infection and measured 7 hrs post last dose; assay type: functional, organism-based
Summary of the method: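 Female ICR mice (n = 8 per group) made neutropenic with ip cyclophosphamide 200 mg/kg at 4 days and 1 day pre-infection; 100 μL NRS70 (~1×10^6 CFU/mL in brain–heart infusion) injected im into right thigh; sc doses at 1, 9, 17 h; thighs harvested at 24 h, homogenized, plated in triplicate on LB agar; log10 CFU/g.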

Compound	MIC [1] [mg/L]	AUClast [2] [µg·min/mL]	IC50 [3] [mg/L]	Activity [4] [%]	MIC [5] [mg/L]	MIC [6] [mg/L]	MIC [7] [mg/L]	MIC [8] [mg/L]	MIC [9] [mg/L]	MIC [10] [mg/L]	MIC [13] [mg/L]	MIC [16] [mg/L]	MIC [17] [mg/L]	MIC [18] [mg/L]	MIC [20] [mg/L]	MIC [21] [mg/L]	MIC [22] [mg/L]	MIC [23] [mg/L]	MIC [24] [mg/L]	MIC [25] [mg/L]	other results
CC(=O)NCc1cccc(-n2c(/C=C/c3ccc(C#N)cc3)nc3ccccc3c2=O)c1	0.015 (≈ 0.0357 µM)	142	99 (≈ 235 µM)	< 1	≥ 8	≥ 16	≥ 16	≥ 16	≥ 16	≥ 16	–	–	–	–	–	–	–	–	–	–	–
N#Cc1ccc(/C=C/c2nc3ccccc3c(=O)n2-c2cccc(O)c2)cc1	0.03 (≈ 0.0821 µM)	–	53.6 (≈ 147 µM)	< 1	> 128	≥ 16	≥ 16	≥ 16	≥ 16	≥ 16	0.25 (≈ 0.684 µM)	0.5 (≈ 1.37 µM)	0.06 (≈ 0.164 µM)	0.125 (≈ 0.342 µM)	> 128	> 128	> 128	> 128	128 (≈ 350 µM)	64 (≈ 175 µM)	AUClast [11]: 26.8 µg·min/mL; MIC [12]: 0.5 mg/L (≈ 1.37 µM); MIC [14]: 0.125 mg/L (≈ 0.342 µM); MIC [15]: 0.125 mg/L (≈ 0.342 µM); MIC [19]: 0.125 mg/L (≈ 0.342 µM)
CCO/N=C(\C(=O)N[C@@H]1C(=O)N2C(C(=O)[O-])=C(Sc3nc(-c4cc[n+](C)cc4)cs3)CS[C@H]12)c1nsc(NP(=O)(O)O)n1	–	–	–	–	–	–	–	–	–	–	–	–	–	–	–	–	–	–	–	–	Activity [26]: Active; Activity [27]: Active; Activity [28]: Active; Activity [29]: Active
C#Cc1ccc(/C=C/c2nc3ccccc3c(=O)n2-c2cccc(C(=O)O)c2)cc1	–	–	–	–	–	–	–	–	–	–	–	–	–	–	–	–	–	–	–	–	Activity [30]: Active; Activity [26]: Active; Activity [27]: Active; Activity [28]: inactive; Activity [29]: inactive
N#Cc1ccc(/C=C/c2nc3ccccc3c(=O)n2-c2cccc(N)c2)cc1	0.5 (≈ 1.37 µM)	204	77.2 (≈ 212 µM)	3.3	> 128	≥ 16	≥ 16	≥ 16	≥ 16	≥ 16	4 (≈ 11 µM)	8 (≈ 22 µM)	4 (≈ 11 µM)	0.125 (≈ 0.343 µM)	> 128	> 128	> 128	> 128	> 128	16 (≈ 43.9 µM)	MIC [14]: 4 mg/L (≈ 11 µM); MIC [15]: 4 mg/L (≈ 11 µM); MIC [19]: 1 mg/L (≈ 2.74 µM)
CC(=O)Nc1cccc(-n2c(/C=C/c3ccc(C#N)cc3)nc3ccccc3c2=O)c1	0.25 (≈ 0.615 µM)	–	51 (≈ 125 µM)	< 1	> 128	≥ 16	≥ 16	≥ 16	≥ 16	≥ 16	1 (≈ 2.46 µM)	4 (≈ 9.84 µM)	0.125 (≈ 0.308 µM)	0.06 (≈ 0.148 µM)	> 128	> 128	> 128	> 128	128 (≈ 315 µM)	64 (≈ 157 µM)	AUClast [11]: 38 µg·min/mL; MIC [12]: 1 mg/L (≈ 2.46 µM)
N#Cc1ccc(/C=C/c2nc3ccccc3c(=O)n2-c2cccc(C(=O)NCCO)c2)cc1	1 (≈ 2.29 µM)	425	70.2 (≈ 161 µM)	< 1	≥ 8	≥ 16	≥ 16	≥ 16	≥ 16	≥ 16	–	–	–	–	–	–	–	–	–	–	–
O=C(O)c1ccc(/C=C/c2nc3ccccc3c(=O)n2-c2cccc(O)c2)cc1	> 128	–	–	–	≥ 8	≥ 16	≥ 16	≥ 16	≥ 16	≥ 16	–	–	–	–	–	–	–	–	–	–	–
